According to ChEMBL document CHEMBL3763092, “Design and synthesis of pyrrolobenzodiazepine-gallic hybrid agents as p53-dependent and -independent apoptogenic signaling in melanoma cells” (Eur J Med Chem, 2016):
The source made the active and inactive calls. The calls are words filed in the database; no cut-off is given here.

How the values were obtained:
[1] = Cytotoxicity against p53 knockout human H1299 cells assessed as cell viability at 1 uM after 24 hrs by MTT assay; format: functional; conditions: NCI-H1299, 24 h, read-out: Activity
Outline: (§1)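 Cells were exposed to compound at 1 µM for 24 h, then growth and viability were read by MTT assay. Media: A375 in DMEM; RPMI7951 and MCF-7 in MEM; A549 in RPMI1640; H1299 in DMEM-F12; all with 10% FCS and penicillin/streptomycin, at 37 °C and 5% CO2. Fibroblasts came from adult foreskin. DMSO stocks were 10 mM.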

A-375 [2] = experiment: Cytotoxicity against human A375 cells expressing p53 wild type assessed as cell viability at 1 uM after 24 hrs by MTT assay; format: functional; conditions: A-375, 24 h, read-out: Activity; outline: as §1
A549 = experiment: Cytotoxicity against human A549 cells assessed as cell viability at 1 uM after 24 hrs by MTT assay; format: functional; conditions: A549, 24 h, read-out: Activity; outline: as §1
MCF7 = experiment: Cytotoxicity against human MCF7 cells expressing p53 wild type assessed as cell viability at 1 uM after 24 hrs by MTT assay; format: functional; conditions: MCF7, 24 h, read-out: Activity; outline: as §1
[3] = Cytotoxicity against human fibroblast cells expressing p53 wild type assessed as cell viability at 1 uM after 24 hrs by MTT assay; format: cell-based; conditions: read-out: Activity; outline: as §1
[4] = Cytotoxicity against human RPMI7951 cells expressing p53 mutant assessed as cell viability at 1 uM after 24 hrs by MTT assay; format: functional; conditions: RPMI-7951, 24 h, read-out: Activity; outline: as §1
A-375 [5] = experiment: Induction of apoptosis in human A375 cells expressing p53 wild type assessed as increase in cleaved caspase-3 levels at 0.5 uM after 24 hrs by western blot analysis; format: functional, cell-based
Outline: (§2)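 A375 cells were exposed to 0.5 µM for 24 h, and lysates were immunoblotted with specific antibodies (p53, Cdc25c, p-Chk1, Bcl-xL, PARP, caspase-3). GAPDH served as loading control. Three independent experiments.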

A-375 [6] = experiment: Induction of apoptosis in human A375 cells expressing p53 wild type assessed as increase in cleaved PARP levels at 0.5 uM after 24 hrs by western blot analysis; format: functional, cell-based; outline: as §2
A-375 [7] = experiment: Induction of apoptosis in human A375 cells expressing p53 wild type assessed as increase in p53 levels at 0.5 uM after 24 hrs by western blot analysis; format: functional, cell-based; outline: as §2
A-375 [8] = experiment: Induction of apoptosis in human A375 cells expressing p53 wild type assessed as decrease in Bcl-xl levels at 0.5 uM after 24 hrs by western blot analysis; format: functional, cell-based; outline: as §2
A-375 [9] = experiment: Induction of apoptosis in human A375 cells expressing p53 wild type assessed as increase release of cytochrome c from mitochondria to cytosol at 0.5 uM after 24 hrs by immunofluorescence analysis; format: functional, cell-based
Outline: (§3)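 A375 cells on coverslips (1 × 10^4) were treated with 0.5 µM for 24 h. Cells were fixed in 4% formaldehyde for 5 min at 4 °C, permeabilized with 0.5% Triton X-100, and blocked with 5% BSA at 37 °C for 45 min. Primary antibodies were applied for 1 h at RT: mouse anti-p-ATR and anti-p-ATM 1:1000, anti-8-oxoguanine 1:250, COX IV and cytochrome c 1:1000. Secondary antibodies (rhodamine for 8-oxoguanine) followed for 30 min. DAPI counterstain.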

RPMI-7951 [10] = experiment: Induction of apoptosis in human RPMI7951 cells expressing p53 mutant assessed as decrease in lysosomal H+ concentration at 0.5 uM after 24 and 48 hrs by flow cytometric analysis; format: functional, cell-based
Outline: (§4)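 Cells were loaded with LysoTracker Green (75 nM) for 15 min at 37 °C before treatment with 0.5 µM for the indicated times. After washing, mean fluorescence was quantified by flow cytometry. For p53 knockdown, A375 cells (6 × 10^4/well, antibiotic-free DMEM) were transfected with 30 nM tp53 siRNA or non-target siRNA using Lipofectamine RNAiMAX and harvested at 24 h.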

A-375 [11] = experiment: Induction of DNA damage in human A375 cells expressing p53 wild type assessed as increase in ATR/ATM activation at 0.5 uM after 24 hrs by immuohistochemistry analysis; format: functional, cell-based; outline: as §3
A-375 [12] = experiment: Effect on cell cycle distribution in human A375 cells expressing p53 wild type assessed as number of cells at S-phase at 0.5 uM after 24 hrs by FACS analysis (reference value: 13.8 %); format: functional
RPMI-7951 [13] = experiment: Induction of apoptosis in human RPMI7951 cells expressing p53 mutant assessed as increased release of cytochrome c to cytosol at 0.5 uM by immunofluorescent staining analysis; format: functional, cell-based
Outline: (§5)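 RPMI7951 cells on coverslips (1 × 10^4) were treated with 0.5 µM for 24 h. Immunofluorescence steps: fixation in 4% formaldehyde, permeabilization with 0.5% Triton X-100, blocking with 5% BSA. Primary antibodies: rabbit anti-cathepsin D and mouse anti-LAMP-1 at 1:500, cytochrome c and COX IV at 1:1000, 1 h at RT. Secondary antibodies for 30 min. DAPI counterstain.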

A-375 [14] = experiment: Induction of reactive oxygen species generation in human A375 cells expressing p53 wild type assessed as increase in intracellular H2O2 level at 0.5 uM after 24 hrs by DCFH-DA staining based fluorescence analysis; format: functional, cell-based
Outline: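 A375 cells were treated with 0.5 µM for 0, 12 and 24 h and stained with DCFH-DA to detect intracellular H2O2.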

A-375 [15] = experiment: Effect on cell cycle distribution in human A375 cells expressing p53 wild type assessed as number of cells at subG1 phase at 0.5 uM after 24 hrs by FACS analysis (reference value: 1 %); format: functional
RPMI-7951 [16] = experiment: Induction of apoptosis in human RPMI7951 cells expressing p53 mutant assessed as increased release of cathepsin D to cytosol at 0.5 uM by immunofluorescent staining analysis; format: functional, cell-based; outline: as §5
RPMI-7951 [17] = experiment: Cytotoxicity against human RPMI7951 expressing p53 mutant cells assessed as colony formation at 0.5 uM after 10 days by SRB assay; format: functional, cell-based
Outline: (§6)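 Cells were seeded at 100 per well and treated from the second day. Medium containing 0.5 µM agent was renewed every 3 days. After 10 days of treatment, colonies were stained with SRB and photographed. Three independent experiments.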

A-375 [18] = experiment: Cytotoxicity against human A375 cells expressing p53 wild type assessed as colony formation at 0.5 uM after 10 days by SRB assay; format: functional, cell-based; outline: as §6
A-375 [19] = experiment: Induction of apoptosis in human A375 cells expressing p53 wild type assessed as increase in p53 mRNA level by RT- qPCR analysis; format: functional, cell-based; conditions: TDE = time-dependent effect
Outline: (§7)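 Quantitative real-time PCR on A375 cells over a time course, measuring p53, bax and bcl-xl mRNA normalized to GAPDH mRNA.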

A-375 [20] = experiment: Effect on cell cycle distribution in human A375 cells expressing p53 wild type assessed as number of cells at G2/M phase at 0.5 uM after 24 hrs by FACS analysis (reference value: 12.1 %); format: functional
A-375 [21] = experiment: Induction of apoptosis in human A375 cells expressing p53 wild type assessed as lysosomal H+ concentration at 0.5 uM after 24 and 48 hrs by flow cytometric analysis; format: functional, cell-based; outline: as §4
A-375 [22] = experiment: Induction of apoptosis in human A375 cells expressing p53 wild type assessed as decrease in mitochondrial membrane potential at 0.5 uM after 12 hrs by DiOC6 dye based flow cytometry; format: functional, cell-based
Outline: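 A375 cells were treated with 0.5 µM for 0, 12 and 24 h, labeled with DiOC6 and analyzed by flow cytometry. Three independent experiments.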

A-375 [23] = experiment: Decrease in Cdc25c level in human A375 cells expressing p53 wild type at 0.5 uM after 24 hrs by western blot analysis; format: functional, cell-based; outline: as §2
A-375 [24] = experiment: Induction of DNA lesion in human A375 cells expressing p53 wild type assessed as increase in 8-oxoguanine expression at 0.5 uM after 24 hrs by immunohistochemical analysis; format: functional, cell-based; outline: as §3
A-375 [25] = experiment: Effect on cell cycle distribution in human A375 cells expressing p53 wild type assessed as number of cells at G0/G1 phase at 0.5 uM after 24 hrs by FACS analysis Rvb = 74.1 %); format: functional
A-375 [26] = experiment: Induction of apoptosis in human A375 cells expressing p53 wild type assessed as decrease in bcl-xl mRNA level by RT- qPCR analysis; format: functional, cell-based; conditions: TDE = time-dependent effect; outline: as §7
RPMI-7951 [27] = experiment: Induction of apoptosis in human RPMI7951 cells expressing p53 mutant assessed as PARP cleavage at 0.5 uM after 24 hrs by western blot analysis; format: functional, cell-based
A-375 [28] = experiment: Induction of apoptosis in human A375 cells expressing p53 wild type assessed as increase in bax mRNA level by RT- qPCR analysis; format: functional, cell-based; conditions: TDE = time-dependent effect; outline: as §7
A-375 [29] = experiment: Induction of apoptosis in human A375 cells transfected with siRNA p53 assessed as decrease in lysosomal H+ concentration at 0.5 uM after 24 and 48 hrs by flow cytometric analysis; format: functional, cell-based; outline: as §4
A-375 [30] = experiment: Increase in Chk1 phosphorylation in human A375 cells expressing p53 wild type at 0.5 uM after 24 hrs by western blot analysis; format: functional, cell-based; outline: as §2

COc1cc2c(cc1OCCCCNC(=O)c1cc(OC)c(OC)c(OC)c1)N=C[C@@H]1CCCN1C2=O
viability at 1 µM [1]: 95%
viability at 1 µM (A-375 [2]): 79.5%
viability at 1 µM (A549): 100%
viability at 1 µM (MCF7): 96.3%
viability at 24 h, 1 µM [3]: 98.2%
viability at 1 µM [4]: 83%

COc1cc2c(cc1OCCCCCCNC(=O)c1cc(OC)c(OC)c(OC)c1)N=C[C@@H]1CCCN1C2=O
viability at 1 µM [1]: 92.4%
viability at 1 µM (A-375 [2]): 86.5%
viability at 1 µM (A549): 101%
viability at 1 µM (MCF7): 95.4%
viability at 24 h, 1 µM [3]: 94.9%
viability at 1 µM [4]: 69.6%

COc1cc2c(cc1OCCCOc1cc(OC)c(OC)c(OC)c1)N=C[C@@H]1CCCN1C2=O
Activity (A-375 [5]): Active
Activity (A-375 [6]): Active
viability at 1 µM [1]: 71.9%
viability at 1 µM (A-375 [2]): 69.7%
viability at 1 µM (A549): 88.7%
viability at 1 µM (MCF7): 51.7%
Activity (A-375 [7]): Active
viability at 24 h, 1 µM [3]: 97.3%
viability at 1 µM [4]: 59.5%
Activity (A-375 [8]): Active

COc1cc2c(cc1OCCCCCOc1cc(OC)c(OC)c(OC)c1)N=C[C@@H]1CCCN1C2=O
Activity (A-375 [9]): Active
Activity (RPMI-7951 [10]): Active
Activity (A-375 [5]): Active
Activity (A-375 [11]): Active
Activity (A-375 [6]): Active
viability at 1 µM [1]: 69.4%
Activity (A-375 [12]): 37%
Activity (RPMI-7951 [13]): Active
Activity (A-375 [14]): Active
Activity (A-375 [15]): 16%
Activity (RPMI-7951 [16]): Active
inhibition (RPMI-7951 [17]): Active
inhibition (A-375 [18]): Active
Activity (A-375 [19]): tde
Activity (A-375 [20]): 4.2%
Activity (A-375 [21]): inactive
Activity (A-375 [22]): Active
inhibition (A-375 [23]): Active
Activity (A-375 [24]): Active
Activity (A-375 [25]): 45.8%
viability at 1 µM (A-375 [2]): 37.7%
Activity (A-375 [26]): tde
Activity (RPMI-7951 [27]): Active
Activity (A-375 [28]): tde
Activity (A-375 [29]): Active
viability at 1 µM (A549): 78%
viability at 1 µM (MCF7): 55%
Activity (A-375 [7]): Active
viability at 24 h, 1 µM [3]: 111%
viability at 1 µM [4]: 64.6%
Activity (A-375 [8]): Active
Activity (A-375 [30]): Active
